Laboratory results reported in ChEMBL document CHEMBL1134642, “Dicationic bis(9-methylphenazine-1-carboxamides): relationships between biological activity and linker chain structure for a series of potent topoisomerase targeted anticancer drugs” (J Med Chem, 2001).
pIC50: −log10 of the molar value.

Columns and labels:
[1] = Inhibitory concentration required to reduce cell number to 50% of control cultures in JLc(Jurkat human leukemia); format: functional
Procedure, shortened: (§1)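 Murine P388 leukemia, Lewis lung carcinoma (LL), and human Jurkat leukemia (JLC) cells, plus amsacrine- and doxorubicin-resistant Jurkat derivatives (JLA, JLD), were grown with drug. Seeding per well was 4.5×10^3 (P388), 10^3 (LL) and 3.75×10^3 (Jurkat). Exposure was 3 days (P388) or 4 days (others). Growth was read by [3H]TdR uptake (P388) or sulforhodamine assay. IC50 is the drug concentration (nM) halving cell number versus controls. Ratios are JLA/JLC and JLD/JLC IC50. Independent assays were run in duplicate.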

U-937 = experiment: Inhibitory concentration of the drug resulting in inhibition of cell growth to 50% of controls in U937 (human leukemia); format: functional, cell-based
[2] = Ratio of IC50 values obtained from CHrC5 and AuxB1 cell lines; format: functional
[3] = Ratio of IC50 values obtained from Jurkat lines, (JLa /JLc); format: functional, Homo sapiens; procedure, shortened: as §1
D3F = experiment: Concentration of the drug to reduce cell number to 50% of controls in D3F cell line; format: functional, cell-based
[4] = Ratio of IC50 values obtained from D3F-C10 and D3F cell lines; format: functional
[5] = tested on: Lewis lung carcinoma cell line; experiment: Inhibitory concentration required to reduce cell number to 50% of control cultures in LL(Lewis lung carcinoma cell line); format: functional, cell-based; conditions: Mus musculus; procedure, shortened: as §1
Mus musculus [6] = experiment: In vivo activity in colon 38 model for tumor growth delay after i.p. administration of 30 mg/kg in C57/B1 mice; format: functional; conditions: route intraperitoneal
Procedure, shortened: (§2)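 Treatment started at about 4 mm diameter, with 5 mice per group. Hydrochloride salts in distilled water were given intraperitoneally at 0.01 mL/g, q4d × 3. Calliper measurements were taken three times weekly; volume = 0.52·a²·b. Growth delay is the time for mean tumour volume to reach 4-fold pretreatment volume.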

Mus musculus [7] = experiment: In vivo activity in colon 38 model for tumor growth delay after i.p. administration of 8.9 mg/kg in C57/B1 mice; format: functional; conditions: route intraperitoneal; procedure, shortened: as §2
Mus musculus [8] = experiment: In vivo activity in HT-29 model for tumor growth delay after i.p. administration of 20 mg/kg in nude mice; conditions: route intraperitoneal
HT-29 [9] = experiment: Inhibitory concentration of the drug resulting in inhibition of cell growth to 50% of controls in HT-29 (human colon); format: functional, cell-based
Mus musculus [10] = experiment: In vivo activity in colon 38 model for tumor growth delay after i.p. administration of 13.3 mg/kg in C57/B1 mice; format: functional; conditions: route intraperitoneal; procedure, shortened: as §2
[11] = Ratio of IC50 values obtained from Jurkat lines, (JLd /JLc); format: functional, Homo sapiens; procedure, shortened: as §1
Mus musculus [12] = experiment: In vivo activity in colon 38 model for tumor growth delay after i.p. administration of 20 mg/kg in C57/B1 mice; format: functional; conditions: route intraperitoneal; procedure, shortened: as §2
[13] = Concentration of the drug to reduce cell number to 50% of controls in AuxB1 cell line; format: functional, cell-based
P388 = experiment: Inhibitory concentration required to reduce cell number to 50% of control cultures in P388 (murine leukemia cell line); format: functional, cell-based; conditions: Mus musculus; procedure, shortened: as §1
MOLT-4 = experiment: Inhibitory concentration of the drug resulting in inhibition of cell growth to 50% of controls in MOLT-4 (human leukemia); format: functional, cell-based
[14] = Inhibitory concentration required to reduce cell growth to 50% of control cultures in the NCI-ADR human cell line; format: functional; conditions: NCI/ADR-RES
MCF7 = experiment: Inhibitory concentration required to reduce cell growth to 50% of control cultures in the MCF-7 human cell line; format: functional
[15] = (§3) Average GI50 value for the drug over the whole cell line panel; format: functional
HT-29 [16] = experiment: Inhibitory concentration required to reduce cell growth to 50% of control cultures in the HT-29 human cell line; format: functional
CAKI-1 = experiment: Inhibitory concentration required to reduce cell growth to 50% of control cultures in the CAK1 human cell line; format: functional
SK-OV-3 = experiment: Inhibitory concentration required to reduce cell growth to 50% of control cultures in the SKOV3 human cell line; format: functional
HCT-116 = experiment: Inhibitory concentration required to reduce cell growth to 50% of control cultures in the HTC116 human cell line; format: functional
Mus musculus [17] = experiment: In vivo activity in HT-29 model for tumor growth delay after i.p. administration of 13.3 mg/kg in nude mice; conditions: route intraperitoneal
Whole cell line panel = experiment: as §3; format: functional
[18] = tested on: Lewis lung carcinoma cell line; experiment: Inhibitory concentration required to reduce cell number to 50% of control cultures in LL (Lewis lung carcinoma cell line); format: functional, cell-based; conditions: Mus musculus; procedure, shortened: as §1

Structure (SMILES) | pIC50 [1] | pIC50 [5] | pIC50 (P388) | Ratio [3] | Ratio [11] | also measured
Cc1cccc2nc3cccc(C(=O)NCCN4CCN(CCNC(=O)c5cccc6nc7cccc(C)c7nc56)CC4)c3nc12 | 7.96 | 7.92 | 5.65 | 0.6 | 0.9 | 
Cc1cccc2nc3cccc(C(=O)NCCCCNCCCCNCCCCNC(=O)c4cccc5nc6cccc(C)c6nc45)c3nc12 | 7.17 | 6.54 | 6.05 | 0.3 | 0.9 | 
Cc1cccc2nc3cccc(C(=O)NCCN(C)CCN(C)CCNC(=O)c4cccc5nc6cccc(C)c6nc45)c3nc12 | 8.28 | 7.70 | 7.48 | 0.4 | 0.6 | 
CCCN(CCNC(=O)c1cccc2nc3cccc(C)c3nc12)CCN(CCC)CCNC(=O)c1cccc2nc3cccc(C)c3nc12 | 7.34 | 6.92 | 6.60 | 0.5 | 0.8 | 
CCN(CCNC(=O)c1cccc2nc3cccc(C)c3nc12)CCN(CC)CCNC(=O)c1cccc2nc3cccc(C)c3nc12 | 7.80 | 7.32 | 6.77 | 0.6 | 0.7 | 
Cc1cccc2nc3cccc(C(=O)NCCCNCCCNCCCNC(=O)c4cccc5nc6cccc(C)c6nc45)c3nc12 | 8.89 | 7.51 | 6.37 | 0.5 | 1 | 
Cc1cccc2nc3cccc(C(=O)NCCCNCCCCNCCCNC(=O)c4cccc5nc6cccc(C)c6nc45)c3nc12 | 8.06 | 6.95 | 6.06 | 0.2 | 1.2 | GI50 [14]: 906 nM; GI50 (MCF7): 74 nM; GI50 [15]: 2000 nM; GI50 (HT-29 [16]): 366 nM; GI50 (CAKI-1): 8280 nM; GI50 (SK-OV-3): 13600 nM; GI50 (HCT-116): 335 nM
Cc1cccc2cc3cccc(C(=O)NCCN(C)C)c3nc12 | 7.34 | 8.25 |  | 4.6 | 4.8 | 
Cc1cccc2nc3cccc(C(=O)NCCCN4CCN(CCCNC(=O)c5cccc6nc7cccc(C)c7nc56)CC4)c3nc12 | 8.89 | 9.34 | 7.32 | 0.8 | 0.7 | 
Cc1cccc2nc3cccc(C(=O)NCCN(C)C)c3nc12 | 6.68 | 7.41 | 7.74 | 1.1 | 1.1 | 
Cc1cccc2nc3cccc(C(=O)NCCCNCCNCCCNC(=O)c4cccc5nc6cccc(C)c6nc45)c3nc12 | 8.77 | 7.46 | 6.13 | 0.4 | 1.3 | GI50 [14]: 8030 nM; GI50 (MCF7): 24 nM; GI50 [15]: 524 nM; GI50 (HT-29 [16]): 27 nM; GI50 (CAKI-1): 1000 nM; GI50 (SK-OV-3): 8890 nM; GI50 (HCT-116): 21 nM
Cc1cccc2nc3cccc(C(=O)NCCCN(C)CCCNC(=O)c4cccc5nc6cccc(C)c6nc45)c3nc12 | 8.25 |  |  | 0.6 | 0.6 | pIC50 (U-937): 8.16; GI50 [14]: 19 nM; Ratio [2]: 31.3; GI50 (MCF7): < 10 nM; pIC50 (D3F): 8.54; Ratio [4]: 0.57; GI50 (Whole cell line panel): 20 nM; GI50 (HT-29 [16]): < 10 nM; pIC50 (HT-29 [9]): 8.82; GI50 (CAKI-1): < 10 nM; GI50 (SK-OV-3): 220 nM; pIC50 [18]: 8.48; pIC50 [13]: 9.24; pIC50 (MOLT-4): 9.46; GI50 (HCT-116): < 10 nM

These reach a higher pIC50 [1]. Values come first.

pIC50 [1] | pIC50 [5] | pIC50 (P388) | Structure (SMILES) | Ratio [3] | Ratio [11] | also measured
9.22 | 8.41 | 8.08 | Cc1ccc(C)c2nc3c(C(=O)NCCNCCNCCNC(=O)c4cccc5nc6c(C)ccc(C)c6nc45)cccc3nc12 | 0.5 | 0.6 | pIC50 (U-937): 9.28; Ratio [2]: 30.3; pIC50 (D3F): 8.19; Ratio [4]: 0.77; Growth delay (Mus musculus [6]): 7.5 days; Growth delay (Mus musculus [7]): 2.8 days; Growth delay (Mus musculus [8]): 7.8 days; pIC50 (HT-29 [9]): 9.82; Growth delay (Mus musculus [10]): 2.4 days; Growth delay (Mus musculus [12]): 4.4 days; pIC50 [13]: 8.35; pIC50 (MOLT-4): 10.17
8.96 | 9.47 | 7.02 | Cc1cccc2nc3cccc(C(=O)NCCCCN4CCN(CCCCNC(=O)c5cccc6nc7cccc(C)c7nc56)CC4)c3nc12 | 0.5 | 0.5 | 
9.22 | 8.00 | 7.43 | Cc1ccc(Cl)c2nc3cccc(C(=O)NCCNCCNCCNC(=O)c4cccc5nc6c(Cl)ccc(C)c6nc45)c3nc12 | 0.4 | 0.8 | 
9.62 | 8.92 | 8.13 | Cc1cccc2nc3cccc(C(=O)NCCNCCCNCCNC(=O)c4cccc5nc6cccc(C)c6nc45)c3nc12 | 0.7 | 0.6 | 
9.15 | 7.96 | 8.82 | O=C1c2cccc3cccc(c23)C(=O)N1CCNCCCNCCN1C(=O)c2cccc3cccc(c23)C1=O [ELINAFIDE] | 0.3 | 0.6 | pIC50 (U-937): 9.47; pIC50 (HT-29 [9]): 9.82; pIC50 (MOLT-4): 10.43
9.74 | 8.55 | 7.68 | Cc1cccc2nc3cccc(C(=O)NCCNCCNCCNC(=O)c4cccc5nc6cccc(C)c6nc45)c3nc12 | 0.5 | 0.9 | pIC50 (U-937): 10.33; GI50 [14]: 15 nM; Growth delay (Mus musculus [17]): 2.4 days; Ratio [2]: 47.1; GI50 (MCF7): < 10 nM; pIC50 (D3F): 8.36; Ratio [4]: 0.91; GI50 [15]: 13 nM; Growth delay (Mus musculus [7]): 2.8 days; GI50 (HT-29 [16]): < 10 nM; pIC50 (HT-29 [9]): 10.10; Growth delay (Mus musculus [10]): 4 days; GI50 (CAKI-1): < 10 nM; Growth delay (Mus musculus [12]): 7 days; GI50 (SK-OV-3): < 10 nM; pIC50 [13]: 8.43; pIC50 (MOLT-4): 11.21; GI50 (HCT-116): < 10 nM
10.10 | 9.52 | 8.80 | Cc1cccc2nc3cccc(C(=O)NCCN(C)CCCN(C)CCNC(=O)c4cccc5nc6cccc(C)c6nc45)c3nc12 | 0.4 | 0.8 | GI50 [14]: < 0.1 nM; GI50 (MCF7): < 10 nM; GI50 [15]: 0.29 nM; GI50 (HT-29 [16]): < 10 nM; GI50 (CAKI-1): < 0.1 nM; GI50 (SK-OV-3): < 0.1 nM; GI50 (HCT-116): < 0.1 nM
